Test results as given in ChEMBL document CHEMBL5550118, “Human mitochondrial glutathione transferases: Kinetic parameters and accommodation of a mitochondria-targeting group in substrates” (Bioorg Med Chem, 2024).

What was measured:
[1] = GSH reactivity in […] at 30 degreeC assessed as second-order reaction rate constant; assay type: ADME; details: buffer
[2] = substrate: O=[N+]([O-])c1ccc(Cl)c([N+](=O)[O-])c1; assay: Substrate activity at N-terminal His6 tagged human GSTA4-4 expressed in Escherichia coli BL21(DE3) assessed as catalytic constant at pH 6.5 at 30 degreeC by Michaelis-Menten analysis
Summary of the method: (§1)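 N-terminal His6/TEV-tagged human enzyme, expressed in E. coli BL21(DE3) and Ni-NTA purified. Run in 0.1 M sodium phosphate, pH 6.5, 30 °C. CDNB was varied with GSH fixed at 10 mM, or GSH was varied with CDNB fixed at 1 mM (GSH constants apparent). Conjugate formation read at 340 nm as initial rates over ≥1 min, in triplicate. A single background rate was subtracted, then fitted to Michaelis–Menten by non-linear regression.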

[3] = substrate: O=[N+]([O-])c1ccc(Cl)c([N+](=O)[O-])c1; assay: (§2) Substrate activity at N-terminal His6 tagged human GSTA4-4 expressed in Escherichia coli BL21(DE3) assessed as Kcat/Km at pH 8 at 30 degreeC by Michaelis-Menten analysis
Summary of the method: (§3)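 His6/TEV-tagged human GST was expressed in E. coli BL21(DE3) and purified on Ni-NTA. Assays used 0.1 M HEPES-HCl, pH 8, 30 °C. One substrate was varied: CDNB or chloronitrobenzene derivatives (derivatives 0.0625–2 mM) with 10 mM GSH, or GSH with 1 mM CDNB. Initial conjugate-formation rates were read at substrate-specific wavelengths, in triplicate. Triplicate background rates were subtracted. Enzyme amount was adjusted as needed. Fit by Michaelis–Menten non-linear regression or Lineweaver–Burk.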

[4] = substrate: O=[N+]([O-])c1cc([N+](=O)[O-])c(NCCCC[P+](c2ccccc2)(c2ccccc2)c2ccccc2)cc1Cl; assay: as §2; summary of the method: as §3
[5] = substrate: O=C(NCCCCC[P+](c1ccccc1)(c1ccccc1)c1ccccc1)c1ccc(Cl)c([N+](=O)[O-])c1; assay: (§4) Substrate activity at N-terminal His6 tagged human GSTA4-4 expressed in Escherichia coli BL21(DE3) assessed as Kcat/Km at pH 8 at 30 degreeC by Lineweaver-Burk plot analysis
Summary of the method: (§5)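 N-terminal His6/TEV-tagged enzyme was expressed in E. coli BL21(DE3) by IPTG induction at 15 °C and purified on Ni-NTA. Assays used 0.1 M HEPES-HCl pH 8, 30°C, with GSH fixed at 10 mM and substrate varied from 0.0625 to 2 mM. Conjugate formation was read by UV absorbance, and initial rates were measured in triplicate after subtracting the background rate. Constants came from a double-reciprocal Lineweaver-Burk fit.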

[6] = substrate: COC(=O)c1ccc(Cl)c([N+](=O)[O-])c1; assay: as §4; summary of the method: as §5
[7] = substrate: COC(=O)c1cc([N+](=O)O)ccc1Cl; assay: as §4; summary of the method: as §5
[8] = substrate: O=[N+]([O-])c1ccc(Cl)c([N+](=O)[O-])c1; assay: Substrate activity at N-terminal His6 tagged human GSTA4-4 expressed in Escherichia coli BL21(DE3) assessed as catalytic constant at pH 8 at 30 degreeC by Michaelis-Menten analysis; summary of the method: as §3
[9] = substrate: COC(=O)c1cc([N+](=O)O)ccc1Cl; assay: Substrate activity at N-terminal His6 tagged human GSTA4-4 expressed in Escherichia coli BL21(DE3) assessed as catalytic constant at pH 8 at 30 degreeC by Lineweaver-Burk plot analysis; summary of the method: as §5
[10] = substrate: O=[N+]([O-])c1ccc(Cl)c([N+](=O)[O-])c1; assay: Substrate activity at N-terminal His6 tagged human GSTA4-4 expressed in Escherichia coli BL21(DE3) assessed as Km at pH 8 at 30 degreeC by Michaelis-Menten analysis; summary of the method: as §3
[11] = substrate: O=[N+]([O-])c1ccc(Cl)c([N+](=O)[O-])c1; assay: Substrate activity at N-terminal His6 tagged human GSTA4-4 expressed in Escherichia coli BL21(DE3) assessed as Km at pH 6.5 at 30 degreeC by Michaelis-Menten analysis; summary of the method: as §1
[12] = substrate: O=[N+]([O-])c1ccc(Cl)c([N+](=O)[O-])c1; assay: Substrate activity at N-terminal His6 tagged human GSTA4-4 expressed in Escherichia coli BL21(DE3) assessed as Kcat/Km at pH 6.5 at 30 degreeC by Michaelis-Menten analysis; summary of the method: as §1
[13] = substrate: O=[N+]([O-])c1ccc(Cl)c([N+](=O)[O-])c1; assay: Substrate activity at N-terminal His6 tagged human GSTK1-1 expressed in Escherichia coli BL21(DE3) assessed as catalytic constant at pH 8 at 30 degreeC by Michaelis-Menten analysis; summary of the method: as §3
[14] = substrate: COC(=O)c1cc([N+](=O)O)ccc1Cl; assay: Substrate activity at N-terminal His6 tagged human GSTK1-1 expressed in Escherichia coli BL21(DE3) assessed as catalytic constant at pH 8 at 30 degreeC by Lineweaver-Burk plot analysis; summary of the method: as §5
[15] = substrate: COC(=O)c1ccc(Cl)c([N+](=O)[O-])c1; assay: (§6) Substrate activity at N-terminal His6 tagged human GSTK1-1 expressed in Escherichia coli BL21(DE3) assessed as Kcat/Km at pH 8 at 30 degreeC by Lineweaver-Burk plot analysis; summary of the method: as §5
[16] = substrate: COC(=O)c1cc([N+](=O)O)ccc1Cl; assay: as §6; summary of the method: as §5
[17] = substrate: O=[N+]([O-])c1ccc(Cl)c([N+](=O)[O-])c1; assay: (§7) Substrate activity at N-terminal His6 tagged human GSTK1-1 expressed in Escherichia coli BL21(DE3) assessed as Kcat/Km at pH 8 at 30 degreeC by Michaelis-Menten analysis; summary of the method: as §3
[18] = substrate: O=[N+]([O-])c1cc([N+](=O)[O-])c(NCCCC[P+](c2ccccc2)(c2ccccc2)c2ccccc2)cc1Cl; assay: as §7; summary of the method: as §3
[19] = substrate: O=[N+]([O-])c1ccc(Cl)c([N+](=O)[O-])c1; assay: Substrate activity at N-terminal His6 tagged human GSTK1-1 expressed in Escherichia coli BL21(DE3) assessed as Km at pH 8 at 30 degreeC by Michaelis-Menten analysis; summary of the method: as §3
[20] = substrate: O=C(NCCCCC[P+](c1ccccc1)(c1ccccc1)c1ccccc1)c1ccc(Cl)c([N+](=O)[O-])c1; assay: (§8) Substrate activity at N-terminal His6 tagged human GSTA1-1 expressed in Escherichia coli BL21(DE3) assessed as Kcat/Km at pH 8 at 30 degreeC by Lineweaver-Burk plot analysis; summary of the method: as §5
[21] = substrate: COC(=O)c1ccc(Cl)c([N+](=O)[O-])c1; assay: as §8; summary of the method: as §5
[22] = substrate: O=C(NCCCCC[P+](c1ccccc1)(c1ccccc1)c1ccccc1)c1cc([N+](=O)O)ccc1Cl; assay: as §8; summary of the method: as §5
[23] = substrate: COC(=O)c1cc([N+](=O)O)ccc1Cl; assay: as §8; summary of the method: as §5
[24] = substrate: O=C(NCCCCC[P+](c1ccccc1)(c1ccccc1)c1ccccc1)c1cc([N+](=O)O)ccc1Cl; assay: Substrate activity at N-terminal His6 tagged human GSTA1-1 expressed in Escherichia coli BL21(DE3) assessed as catalytic constant at pH 8 at 30 degreeC by Lineweaver-Burk plot analysis
Summary of the method: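 Assayed in 0.1 M HEPES-HCl pH 8 at 30°C. GSH fixed at 10 mM and chloronitrobenzene substrate varied 0.0625–2 mM. Initial rate of GS-conjugate formation read by UV absorbance at a substrate-specific wavelength. Background chemical rate (triplicate) subtracted. Triplicate rates, kcat from best-line fit of double-reciprocal plot.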

[25] = substrate: O=[N+]([O-])c1ccc(Cl)c([N+](=O)[O-])c1; assay: Substrate activity at N-terminal His6 tagged human GSTA1-1 expressed in Escherichia coli BL21(DE3) assessed as Km at pH 6.5 at 30 degreeC by Michaelis-Menten analysis; summary of the method: as §1
[26] = substrate: O=[N+]([O-])c1ccc(Cl)c([N+](=O)[O-])c1; assay: Substrate activity at N-terminal His6 tagged human GSTA1-1 expressed in Escherichia coli BL21(DE3) assessed as catalytic constant at pH 8 at 30 degreeC by Michaelis-Menten analysis; summary of the method: as §3
[27] = substrate: O=[N+]([O-])c1ccc(Cl)c([N+](=O)[O-])c1; assay: Substrate activity at N-terminal His6 tagged human GSTA1-1 expressed in Escherichia coli BL21(DE3) assessed as Kcat/Km at pH 6.5 at 30 degreeC by Michaelis-Menten analysis; summary of the method: as §1
[28] = substrate: O=[N+]([O-])c1ccc(Cl)c([N+](=O)[O-])c1; assay: (§9) Substrate activity at N-terminal His6 tagged human GSTA1-1 expressed in Escherichia coli BL21(DE3) assessed as Kcat/Km at pH 8 at 30 degreeC by Michaelis-Menten analysis; summary of the method: as §3
[29] = substrate: O=[N+]([O-])c1cc([N+](=O)[O-])c(NCCCC[P+](c2ccccc2)(c2ccccc2)c2ccccc2)cc1Cl; assay: as §9; summary of the method: as §3
[30] = substrate: O=[N+]([O-])c1ccc(Cl)c([N+](=O)[O-])c1; assay: Substrate activity at N-terminal His6 tagged human GSTA1-1 expressed in Escherichia coli BL21(DE3) assessed as Km at pH 8 at 30 degreeC by Michaelis-Menten analysis; summary of the method: as §3
[31] = substrate: O=[N+]([O-])c1ccc(Cl)c([N+](=O)[O-])c1; assay: Substrate activity at N-terminal His6 tagged human GSTA1-1 expressed in Escherichia coli BL21(DE3) assessed as catalytic constant at pH 6.5 at 30 degreeC by Michaelis-Menten analysis; summary of the method: as §1

Molecule: COC(=O)c1ccc(Cl)c([N+](=O)[O-])c1
- K [1]: 2.92 10^-6/mM/s

Molecule: O=[N+]([O-])c1ccc(Cl)c([N+](=O)[O-])c1 [DINITROCHLOROBENZENE]
- K [1]: 5.05 10^-5/mM/s

Molecule: O=[N+]([O-])c1cc([N+](=O)[O-])c(NCCCC[P+](c2ccccc2)(c2ccccc2)c2ccccc2)cc1Cl
- K [1]: 1.5 10^-5/mM/s

B1: Glutathione S-transferase A4 (Homo sapiens), O15217 (protein)
chain: MAARPKLHYPNGRGRMESVRWVLAAAGVEFDEEFLETKEQLYKLQDGNHLLFQQVPMVEIDGMKLVQTRSILHYIADKHNLFGKNLKERTLIDMYVEGTLDLLELLIMHPFLKPDDQQKEVVNMAQKAIIRYFPVFEKILRGHGQSFLVGNQLSLADVILLQTILALEEKIPNILSAFPFLQEYTVKLSNIPTIKRFLEPGSKKKPPPDEIYVRTVYNIFRP
- kcat [2]: 14.9 s⁻¹
- kcat/Km [3]: 19500 M⁻¹ s⁻¹
- kcat/Km [4]: 32200 M⁻¹ s⁻¹
- kcat/Km [5]: 2570 M⁻¹ s⁻¹
- kcat/Km [6]: 146 M⁻¹ s⁻¹
- kcat/Km [7]: 5.91 10^-2/mM/s
- kcat [8]: 4.94 s⁻¹
- kcat [9]: 5.61 10^-2/s
- Km [10]: 253 µM
- Km [11]: 5200 µM
- kcat/Km [12]: 2930 M⁻¹ s⁻¹

B2: Glutathione S-transferase kappa 1 (Homo sapiens), Q9Y2Q3 (protein)
chain: MGPLPRTVELFYDVLSPYSWLGFEILCRYQNIWNINLQLRPSLITGIMKDSGNKPPGLLPRKGLYMANDLKLLRHHLQIPIHFPKDFLSVMLEKGSLSAMRFLTAVNLEHPEMLEKASRELWMRVWSRNEDITEPQSILAAAEKAGMSAEQAQGLLEKIATPKVKNQLKETTEAACRYGAFGLPITVAHVDGQTHMLFGSDRMELLAHLLGEKWMGPIPPAVNARL
- kcat [13]: 14.6 s⁻¹
- kcat [14]: 9.45 10^-2/s
- kcat/Km [15]: 351 M⁻¹ s⁻¹
- kcat/Km [16]: 6.13 10^-2/mM/s
- kcat/Km [17]: 7670 M⁻¹ s⁻¹
- kcat/Km [18]: 287 M⁻¹ s⁻¹
- Km [19]: 1900 µM

B3: Glutathione S-transferase A1 (Homo sapiens), P08263 (protein)
chain: MAEKPKLHYFNARGRMESTRWLLAAAGVEFEEKFIKSAEDLDKLRNDGYLMFQQVPMVEIDGMKLVQTRAILNYIASKYNLYGKDIKERALIDMYIEGIADLGEMILLLPVCPPEEKDAKLALIKEKIKNRYFPAFEKVLKSHGQDYLVGNKLSRADIHLVELLYYVEELDSSLISSFPLLKALKTRISNLPTVKKFLQPGSPRKPPMDEKSLEEARKIFRF
- kcat/Km [20]: 21600 M⁻¹ s⁻¹
- kcat/Km [21]: 4320 M⁻¹ s⁻¹
- kcat/Km [22]: 6.49 10^-2/mM/s
- kcat/Km [23]: 1380 M⁻¹ s⁻¹
- kcat [24]: 4.67 10^-2/s
- Km [25]: 492 µM
- kcat [26]: 45.3 s⁻¹
- kcat/Km [27]: 71900 M⁻¹ s⁻¹
- kcat/Km [28]: 353000 M⁻¹ s⁻¹
- kcat/Km [29]: 101000 M⁻¹ s⁻¹
- Km [30]: 128 µM
- kcat [31]: 35.4 s⁻¹
